In ChEMBL document CHEMBL1135478, “From imidazoles to pyrimidines: new inhibitors of cytokine release” (J Med Chem, 2002) one finds IC50 data, which are given here for ten compounds.

The structures appear in SMILES notation. Some results are limits rather than exact numbers.

The target in test [1] is T1, MAP kinase p38 (Homo sapiens, UniProt O15264+Q15759+Q16539+P53778). As to the kind of experiment: Inhibition of Mitogen-activated protein kinase p38. Type of test: protein assay.
The target in test [2] is T1, MAP kinase p38. The test is described as follows: Inhibition of p38 MAP kinase related interleukin (IL1-beta (cytokine) release from human whole blood. Type of test: functional, tissue-based. Put shortly: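 Human whole blood preincubated 15 min (37 °C, 5% CO₂) with compound from 70:30 Cremophor EL/ethanol stock dilutions (vehicle 1% in all samples). Stimulated with LPS (E. coli 026:B6), 1 µg/mL, 4 h, 37 °C. Reaction stopped on ice, then centrifuged. Supernatant IL-1β measured by ELISA. IC50 read from semilog plot of % reduction vs vehicle controls. At least duplicate.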

The target in test [3] is T1, MAP kinase p38. As to the kind of experiment: Inhibition of p38 MAP kinase related TNF-alpha release from human whole blood. Type of test: functional, tissue-based.
Test [4] addresses T1, MAP kinase p38. As to the kind of experiment: Inhibition of p38 MAP kinase related TNF-alpha release from peripheral blood mononuclear cells (PBMC). Type of test: functional.
For test [5], the target named is T1, MAP kinase p38. As to the kind of experiment: Inhibition of p38 MAP kinase related interleukin (IL1-beta (cytokine) release from human peripheral blood mononuclear cells.

For orientation: IC50 means the concentration at which inhibition is half-maximal. Higher therefore signals a need for much substance. In the case of `C[S+]([O-])c1ccc(CSc2ncc(-c3ccc(F)cc3)c(-c3ccncc3)n2)cc1` (stereo unspecified), the IC50 against MAP kinase p38 [1] is 36 µM; at MAP kinase p38 [2], 45.5 µM; on MAP kinase p38 [3], 95.5 µM; at MAP kinase p38 [4] it was 14.1 µM; at MAP kinase p38 [5] it was 5.6 µM.
For the compound `C[S+]([O-])c1cccc(CSc2nc(-c3ccc(F)cc3)c(-c3ccncc3)[nH]2)c1` (stereo unspecified), the IC50 on MAP kinase p38 [2] is 4.1 µM; against MAP kinase p38 [3] it was 33.5 µM; at MAP kinase p38 [4] it was 23.5 µM; against MAP kinase p38 [5] it was 1 µM.
For `C[S+]([O-])c1ccc(CSc2nc(-c3ccc(F)cc3)c(-c3ccncc3)[nH]2)cc1` (stereo unspecified), the IC50 on MAP kinase p38 [1] turned out to be 4 µM; against MAP kinase p38 [2], 2.78 µM; against MAP kinase p38 [3], 20.3 µM; at MAP kinase p38 [4] it was 3.65 µM; on MAP kinase p38 [5], 0.88 µM.
With `CS(=O)(=O)c1ccc(CSc2ncc(-c3ccc(F)cc3)c(-c3ccncc3)n2)cc1`, the IC50 at MAP kinase p38 [2] was above 100 µM; on MAP kinase p38 [3], above 100 µM; at MAP kinase p38 [4], 17.8 µM; against MAP kinase p38 [5], 7.7 µM.
Regarding `C[S+]([O-])c1ccc(CSc2ncc(-c3ccc(F)cc3)c(-c3cccnc3)n2)cc1` (stereo unspecified), the IC50 against MAP kinase p38 [2] is above 100 µM; against MAP kinase p38 [3] it was above 100 µM; at MAP kinase p38 [4], 54 µM; against MAP kinase p38 [5] it was 75.5 µM.
Consider `C[S+]([O-])c1cccc(CSc2ncc(-c3ccc(F)cc3)c(-c3ccncc3)n2)c1` (stereo unspecified), for which the values for the IC50 on MAP kinase p38 [1], against MAP kinase p38 [4] and against MAP kinase p38 [5] were 19 µM, 6.5 µM and 5.4 µM, respectively.
In the case of `C[S+]([O-])c1ccccc1CSc1nc(-c2ccc(F)cc2)c(-c2ccncc2)[nH]1` (stereo unspecified), the IC50 at MAP kinase p38 [2] was 4 µM; on MAP kinase p38 [3], 47.5 µM; at MAP kinase p38 [4], 15 µM; against MAP kinase p38 [5], 0.9 µM.
For `C[S+]([O-])c1ccc(CSc2ncc(-c3ccncc3)c(-c3ccc(F)cc3)n2)cc1` (stereo unspecified) the same measures were above 100 µM, above 100 µM, 29.9 µM and 17.8 µM.
For `C[S+]([O-])c1ccc(CSc2nc(O)c(-c3ccc(F)cc3)c(-c3ccncc3)n2)cc1` (stereo unspecified) the same measures were above 100 µM, above 100 µM, 27 µM and 25.5 µM.
Taken in the same sequence, the figures for `CSc1ccc(CSc2ncc(-c3ccc(F)cc3)c(-c3ccncc3)n2)cc1` were above 100 µM, above 100 µM, 60 µM and 7.4 µM.
